Publication PMC11328607 (Journal of Enzyme Inhibition and Medicinal Chemistry, 2024)
Where “and” joins values, the source holds several entries; their conditions need not be identical. Equal entries are not always repeated. Where two headings read alike, the source gives them in different places.

Columns and labels:
human NSCLC A549 cells = assay: MTT cytotoxicity assay on NSCLC cells; assay type: cell-based; conditions: for fold more potent than cisplatin: A549 IC50 relative to cisplatin; for IC50: Mean ± SD, n = 3; for SI (ratio of IC50 for healthy and cancer cells): Wi-38 IC50 / A549 IC50
In short: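 Human A549 and Wi-38 fibroblasts (ATCC) grown in DMEM with 10% FBS at 37 °C, 5% CO2. Wi-38 seeded at 5 x10^3 cells/well and given 24 h to attach; A549 run by the same MTT method. […] MTT 5 mg/ml added for 3 h at 37 °C, formazan dissolved in DMSO, A570 read. IC50 derived; SI = Wi-38 IC50/A549 IC50. Mean ± SD, n = 3.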

A549 cells = assay: Combination studies with cisplatin; assay type: cell-based, human
[1] = system: normal human lung fibroblasts (Wi-38); assay: MTT cytotoxicity assay on normal lung fibroblasts; assay type: cell-based; conditions: for IC50: read-out: Wi-38 IC50
[2] = DPPH radical scavenging assay; conditions: n = 3; for DPPH radical scavenging %: 12 h, dark
In short: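 Test compound dissolved in 1:1 water:DMSO (v/v), then mixed with an equal volume of 0.6 mM DPPH in absolute ethanol, giving final 500, 250, 125, 100, 62.5 and 31.25 µg/mL. Kept 12 h at room temperature in complete darkness. Absorbance read at 517 nm. Inhibition % taken from control (A0) versus compound (A1) absorbance, IC50 then calculated. Mean ± SD, n = 3.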

[3] = target: CaV3.2 (T-type) calcium channels (Homo sapiens, UniProt O95180); assay: Whole cell patch-clamp T-type calcium channel block; assay type: cell-based; conditions: HEK-tsA201, read-out: Block of CaV3.2 (T-type) currents, percentage of inhibition, 10 μM; HEK tsA-201 cells; n = 3
CaV3.2 (T-type) calcium channels, sequence (O95180 whole entry): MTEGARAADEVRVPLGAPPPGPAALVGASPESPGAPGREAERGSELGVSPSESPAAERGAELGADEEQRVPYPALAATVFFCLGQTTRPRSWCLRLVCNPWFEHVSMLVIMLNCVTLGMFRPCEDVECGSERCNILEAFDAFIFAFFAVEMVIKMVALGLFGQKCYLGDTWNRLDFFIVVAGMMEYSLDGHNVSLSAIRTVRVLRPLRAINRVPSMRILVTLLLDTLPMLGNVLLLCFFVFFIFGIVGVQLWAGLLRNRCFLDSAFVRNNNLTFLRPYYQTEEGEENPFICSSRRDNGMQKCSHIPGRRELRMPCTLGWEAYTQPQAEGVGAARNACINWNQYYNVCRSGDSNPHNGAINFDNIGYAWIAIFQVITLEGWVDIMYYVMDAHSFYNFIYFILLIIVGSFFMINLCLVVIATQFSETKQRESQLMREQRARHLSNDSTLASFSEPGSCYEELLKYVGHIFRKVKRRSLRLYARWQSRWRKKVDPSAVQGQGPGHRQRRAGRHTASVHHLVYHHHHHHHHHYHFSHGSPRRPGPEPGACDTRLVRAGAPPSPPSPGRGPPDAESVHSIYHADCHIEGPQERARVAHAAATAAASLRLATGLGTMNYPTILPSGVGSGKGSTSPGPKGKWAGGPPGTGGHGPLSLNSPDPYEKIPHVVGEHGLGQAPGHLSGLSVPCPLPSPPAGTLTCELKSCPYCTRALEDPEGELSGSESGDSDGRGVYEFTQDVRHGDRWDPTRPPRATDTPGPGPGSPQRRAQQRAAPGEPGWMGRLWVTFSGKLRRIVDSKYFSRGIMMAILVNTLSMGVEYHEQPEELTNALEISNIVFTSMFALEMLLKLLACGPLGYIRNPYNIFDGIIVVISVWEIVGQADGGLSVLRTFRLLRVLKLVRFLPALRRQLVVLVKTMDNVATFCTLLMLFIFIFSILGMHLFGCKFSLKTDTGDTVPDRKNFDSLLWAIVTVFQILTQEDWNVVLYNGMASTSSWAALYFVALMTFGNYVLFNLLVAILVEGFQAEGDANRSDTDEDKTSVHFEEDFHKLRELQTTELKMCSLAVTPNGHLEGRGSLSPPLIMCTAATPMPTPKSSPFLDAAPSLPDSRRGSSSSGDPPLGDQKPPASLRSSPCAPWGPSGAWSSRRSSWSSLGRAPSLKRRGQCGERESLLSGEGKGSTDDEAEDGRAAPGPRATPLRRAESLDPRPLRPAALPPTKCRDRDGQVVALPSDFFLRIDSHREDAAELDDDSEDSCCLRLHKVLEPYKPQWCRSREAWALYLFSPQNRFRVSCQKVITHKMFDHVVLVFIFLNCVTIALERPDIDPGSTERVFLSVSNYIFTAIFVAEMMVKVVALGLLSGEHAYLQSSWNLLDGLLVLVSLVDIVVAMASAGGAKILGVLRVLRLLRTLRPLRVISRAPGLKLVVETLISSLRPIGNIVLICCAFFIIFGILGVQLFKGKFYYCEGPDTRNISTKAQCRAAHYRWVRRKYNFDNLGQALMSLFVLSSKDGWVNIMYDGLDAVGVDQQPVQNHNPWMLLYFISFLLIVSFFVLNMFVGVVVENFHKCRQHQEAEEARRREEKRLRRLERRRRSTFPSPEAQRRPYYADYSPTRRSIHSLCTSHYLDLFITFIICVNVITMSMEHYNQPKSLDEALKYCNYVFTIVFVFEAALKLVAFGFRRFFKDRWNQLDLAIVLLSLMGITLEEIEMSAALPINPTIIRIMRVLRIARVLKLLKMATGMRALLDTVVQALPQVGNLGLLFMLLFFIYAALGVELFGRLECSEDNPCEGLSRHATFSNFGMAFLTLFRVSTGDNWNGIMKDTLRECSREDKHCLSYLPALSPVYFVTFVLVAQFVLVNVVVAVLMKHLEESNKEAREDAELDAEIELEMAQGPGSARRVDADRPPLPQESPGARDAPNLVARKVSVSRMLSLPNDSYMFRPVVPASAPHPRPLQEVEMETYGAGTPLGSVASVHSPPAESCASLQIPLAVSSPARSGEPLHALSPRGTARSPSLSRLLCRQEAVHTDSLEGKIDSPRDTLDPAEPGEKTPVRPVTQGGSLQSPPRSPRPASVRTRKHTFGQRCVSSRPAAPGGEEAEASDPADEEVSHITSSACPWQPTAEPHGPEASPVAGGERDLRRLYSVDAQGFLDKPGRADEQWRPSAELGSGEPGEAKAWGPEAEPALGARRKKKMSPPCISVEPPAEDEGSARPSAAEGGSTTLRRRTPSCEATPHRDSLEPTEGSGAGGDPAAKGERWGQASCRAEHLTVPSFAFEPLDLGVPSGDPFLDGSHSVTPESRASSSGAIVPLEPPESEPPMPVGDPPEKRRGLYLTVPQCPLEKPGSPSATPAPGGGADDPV
In short: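 Human embryonic kidney tsA-201 (293T) cells transiently transfected to express CaV3.2 T-type channels, then recorded by whole-cell patch clamp. Each test compound applied at 10 µM and block of T-type calcium current measured.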

MMP-9 = MMP-9 (Homo sapiens, UniProt P14780); assay: In vitro MMP-9 inhibition assay; assay type: biochemical
MMP-9, sequence (P14780 94-707): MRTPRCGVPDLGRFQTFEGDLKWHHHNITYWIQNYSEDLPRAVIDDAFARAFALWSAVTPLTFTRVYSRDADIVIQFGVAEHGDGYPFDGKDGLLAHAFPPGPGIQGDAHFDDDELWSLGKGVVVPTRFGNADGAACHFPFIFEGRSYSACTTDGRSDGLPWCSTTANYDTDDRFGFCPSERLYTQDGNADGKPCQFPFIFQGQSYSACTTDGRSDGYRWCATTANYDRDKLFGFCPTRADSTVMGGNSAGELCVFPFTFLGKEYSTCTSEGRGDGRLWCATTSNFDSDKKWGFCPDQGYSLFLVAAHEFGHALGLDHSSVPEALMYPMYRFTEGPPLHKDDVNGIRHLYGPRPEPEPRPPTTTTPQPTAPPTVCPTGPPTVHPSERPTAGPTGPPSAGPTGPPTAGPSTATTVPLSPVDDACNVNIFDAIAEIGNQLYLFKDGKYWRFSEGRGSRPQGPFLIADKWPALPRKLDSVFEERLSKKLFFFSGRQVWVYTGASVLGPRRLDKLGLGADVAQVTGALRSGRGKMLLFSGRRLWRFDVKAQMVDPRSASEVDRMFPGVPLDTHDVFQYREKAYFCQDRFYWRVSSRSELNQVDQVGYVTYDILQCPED
In short: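 Commercial MMP-9 inhibitor assay kit, run per the manufacturer's instructions. Test compounds were assayed at 0.5 µM alongside the broad-spectrum hydroxamate MMP inhibitor NNGH as reference. For selectivity, MMP-2 inhibition was measured with a colorimetric MMP-2 inhibitor screening kit at the same 0.5 µM, also per the manufacturer's instructions.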

[4] = Homo sapiens, A549, 72 h, read-out: A549 IC50, MTT, 72 h

inhibition at 10 µM [3] [%]	SMILES	IC50 (human NSCLC A549 cells; [4]) [nM]	IC50 ([1]; Homo sapiens, WI-38, 72 h) [nM]	Wi-38 EC100 (effective safe concentration at 100% cell viability) ([1]; MTT, 72 h, Mean ± SD, n = 3)	other results
~60	O=C(Cn1cc(C=CC(=O)c2ccc(F)cc2)nn1)Nc1nc(-c2ccccc2)cs1 [Compound 6d, 2-{4-[3–(4-Fluorophenyl)-3-oxoprop-1-en-1-yl]-1H-1,2,3-triazol-1-yl}-N-(4-phenylthiazol-2-yl)acetamide]	21 ± 1	255 ± 3	138 ± 9 nM	fold more potent than cisplatin (human NSCLC A549 cells): 27 fold; lowering of combination IC50 compared to cisplatin as single agent (A549 cells; 6d combined with cisplatin): > 72.3% and > 72.32%; dose reduction index (DRI) for cisplatin (A549 cells; 6d with cisplatin at IC50 doses): 6.89 folds; combination index (CI) (A549 cells; 6d with cisplatin, CI < 1 synergistic): 0.69 ± 0.05 and 0.69; DPPH radical scavenging % ([2]; 250 µg/mL): 70.9 ± 6.6%; DPPH radical scavenging % ([2]; 500 µg/mL): 85.4 ± 7.9%; DPPH radical scavenging IC50 ([2]; Mean ± SD): 146.9 ± 22.54 µg/mL; IC50 (MMP-9): 90 ± 10 nM; selectivity to MMP-9 over MMP-2 (SI) (MMP-9; MMP-9 over MMP-2, 0.5 μM): 2.4; inhibition at 0.5 µM (MMP-9; read-out: MMP-9 % Inhibition (0.5 μM)): 96.2 ± 0.6%; fold more active than NNGH (MMP-9 IC50) (MMP-9; relative to NNGH): ~4 fold
	O=C(C=Cc1cn(CC(=O)Nc2nc(-c3ccccc3)cs2)nn1)C=Cc1cn(CC(=O)Nc2nc(-c3ccccc3)cs2)nn1 [Compound 8, 2,2’-[(3-Oxopenta-1,4-diene-1,5-diyl)bis(1H-1,2,3-triazole-4,1-diyl)]bis(N-(4-phenylthiazol-2-yl)acetamide)]	116 ± 1	108 ± 3	38 ± 2 nM	
~60	O=C(Cn1cc(CO)nn1)Nc1nc(-c2ccccc2)cs1 [Compound 4, 2-[4-(Hydroxymethyl)-1H-1,2,3-triazol-1-yl]-N-(4-phenylthiazol-2-yl)acetamide]	268 ± 2	249 ± 2	58 ± 4 nM	
	COc1ccc(S(=O)(=O)N(CC(=O)NO)CC(C)C)cc1 [NNGH, reference compound]				MMP-9 % Inhibition (0.5 μM) (MMP-9; 0.5 μM, Mean ± SD, n = 2): 56.8 ± 0.8%; IC50 (MMP-9; read-out: MMP-9 IC50, Mean ± SD, n = 2): 350 ± 10 nM
	O=C(Cn1cc(C2CC(c3ccc(F)cc3)=NN2)nn1)Nc1nc(-c2ccccc2)cs1 (stereo not shown) [Compound 7d, 2-{4-[3–(4-Fluorophenyl)-4,5-dihydro-1H-pyrazol-5-yl]-1H-1,2,3-triazol-1-yl}-N-(4-phenylthiazol-2-yl)acetamide]	425 ± 17	1300 ± 31	108 ± 15 nM	SI (ratio of IC50 for healthy and cancer cells) (human NSCLC A549 cells): 3.05
	[N-]=[N+]=NCC(=O)Nc1nc(-c2ccccc2)cs1 [Compound 3, 2-Azido-N-(4-phenylthiazol-2-yl)acetamide]	74.4	1728 ± 3	429 nM and 429 ± 32 nM	fold more potent than cisplatin (human NSCLC A549 cells): ~8 fold; IC50 (human NSCLC A549 cells; read-out: A549 IC50, MTT, 72 h): 74 ± 4 nM
	Cc1ccc(C2=NNC(c3cn(CC(=O)Nc4nc(-c5ccccc5)cs4)nn3)C2)cc1 (stereo not shown) [Compound 7c, 2-{4-[3-(p-tolyl)-4,5-dihydro-1H-pyrazol-5-yl]-1H-1,2,3-triazol-1-yl}-N-(4-phenylthiazol-2-yl)acetamide]	200 ± 6	230 ± 5	51 ± 7 nM	SI (ratio of IC50 for healthy and cancer cells) (human NSCLC A549 cells): 1.15
20	O=Cc1cn(CC(=O)Nc2nc(-c3ccccc3)cs2)nn1 [Compound 5, 2–(4-Formyl-1H-1,2,3-triazol-1-yl)-N-(4-phenylthiazol-2-yl)acetamide]	112	243 ± 14	78 ± 4 nM	
	N.N.[Cl][Pt][Cl] [Cisplatin, reference compound]				IC50 (human NSCLC A549 cells; read-out: A549 IC50, MTT, 72 h): 586 ± 30 nM; IC50 ([1]; MTT, 72 h, Mean ± SD, n = 3): 1330 ± 82 nM
	CC(=O)C=Cc1cn(CC(=O)Nc2nc(-c3ccccc3)cs2)nn1 [Compound 6a, 2-[4–(3-Oxobut-1-en-1-yl)-1H-1,2,3-triazol-1-yl]-N-(4-phenylthiazol-2-yl)acetamide]	82 ± 5	1920 ± 212	460 nM and 460 ± 110 nM	
